This is a sample that favours compounds with a hit; in the whole collection about 2.3% have one here.
Bim-Mcl-1: inhibitors of Bim peptide binding to Mcl-1, primary screen, biochemical, bead-based flow cytometry, multiplex | AID 1009, 2008 | actives 0.1% (n = 190,000) | Bim peptide-Mcl-1 binding | inhibition, % at 10 µM | Induced myeloid leukemia cell differentiation protein Mcl-1 (Homo sapiens), Q07820; in the data active = inhibition above about 40%;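 also: 0% = no compound tracer wells and 100% = peptide blocker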
Target sequence (Q07820 whole entry, looked up): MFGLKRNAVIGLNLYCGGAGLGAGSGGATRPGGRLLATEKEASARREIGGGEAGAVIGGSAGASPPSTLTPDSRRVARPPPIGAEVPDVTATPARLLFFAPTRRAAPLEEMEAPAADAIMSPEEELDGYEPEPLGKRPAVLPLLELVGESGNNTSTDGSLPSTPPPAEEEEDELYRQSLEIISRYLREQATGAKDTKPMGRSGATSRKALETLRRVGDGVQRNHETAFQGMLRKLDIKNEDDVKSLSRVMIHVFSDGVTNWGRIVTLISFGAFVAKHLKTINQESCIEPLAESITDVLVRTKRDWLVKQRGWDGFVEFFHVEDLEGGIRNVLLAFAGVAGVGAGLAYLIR
MCL1-BIM inh: inhibitors of MCL1 binding to BIM-BH3, primary screen, biochemical, fluorescence polarization | Induced myeloid leukemia cell differentiation protein Mcl-1 (Homo sapiens), Q07820 | GST-MCL1 / FITC-Bim-BH3 fluorescence polarization | inhibition, % at 10.9 µM | actives 0.68% (n = 320,000);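 active = inhibition above the mean inhibition of all tested compounds plus 3 SD, set per campaign, cut at about 40% in these data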;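 also: 0% = DMSO wells and 100% = unlabeled Bim-BH3 peptide control; higher means more loss of mP so more displacement of Bim peptide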
T cell modulator: modulators of CD8 T cell-vesicle binding, primary screen, mouse 2C CD8+ T cells, flow cytometry. 2C CD8+ T cell-vesicle binding; active compounds read low. response (vesicle binding), % at 7 µM. actives 0.068% (n = 330,000). AID 2052, 2009;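 active = response, share of CD8 T cells binding vesicles, and their 90th percentile fluorescence all below set limits, cut at about 80% in these data, passing the limit was not always enough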;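 also: values below 100% mean blocked vesicle binding to the CD8+ T cells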
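Material: 2C TCR transgenic mouse naive CD8+ T cells, MACS-purified. Also added: QL9-charged Drosophila Ld/ICAM-1/B7-1 vesicles. Timing: binding 1.5 h at 37 °C. Measured by: high-throughput flow cytometry with anti-B7-1 and anti-CD8 staining. Read-out: percent CD8+ FL2 mean versus row control. Controls: Unloaded micro-vesicles (low), QL9 vesicles with 0.7% DMSO (high).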
Mcl1 Noxa PPI: Mcl-1/Noxa binding inhibitors, primary screen, biochemical, TR-FRET, 1536-well; inhibition, % at 21.7 µM; TR-FRET Mcl-1/Noxa peptide binding, 2 h; AID 1022, 2008; actives 1.5% (n = 220,000);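 active = compounds that cut the protein-peptide binding signal by more than 50% relative to plate controls in a single-dose test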;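 also: His-tagged Mcl-1 with rhodamine Noxa BH3 peptide and terbium anti-His antibody; 0% = Mcl-1 plus Noxa peptide wells and 100% = peptide-only wells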
Mcl1-Bid inh: Mcl-1/Bid binding inhibitors, primary screen, biochemical, TR-FRET, 1536-well; Induced myeloid leukemia cell differentiation protein Mcl-1 (Homo sapiens), Q07820; TR-FRET Mcl-1/Bid-Dy647 peptide binding; inhibition, % at 21.7 µM; actives 0.97% (n = 220,000); AID 1021, 2008;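 active = compounds that cut the binding signal by more than half at the single screening dose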;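 also: His-tagged Mcl-1 with europium anti-His antibody binding Bid BH3 peptide; 0% = Mcl-1 plus peptide wells and 100% = peptide-only wells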
Pemphigus Ab inh: inhibitors of pemphigus antibody binding to DSG3, primary screen, biochemical, bead-based, flow cytometry, scFv-GFP | actives 0.48% (n = 310,000) | Desmoglein-3 (Homo sapiens), P32926 | binding (percent of control), % at 10 µM | DSG3-coupled beads, scFv-anti-DSG3-GFP binding; active compounds read low;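 active = binding more than 3 SD below its plate's average and above zero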;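 also: hits lower antibody fragment binding to DSG3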
An asterisk follows results filed as active; i = inactive; ? = inconclusive; nt = no result given.

SMILES	Bim-Mcl-1	MCL1-BIM inh	T cell modulator	Mcl1 Noxa PPI	Mcl1-Bid inh	Pemphigus Ab inh
COc1ccc2[nH]c3nc(SCC(=O)NNC(=O)c4ccc(OC)c(OC)c4)nnc3c2c1	0	14	174	-7	-16	15*
CC(=O)c1cccc(NC(=O)C(Sc2ncnc3ccccc23)c2ccccc2)c1 (centres undefined)	-4	-5	278	-46	56*	98
O=S1(=O)C[C@H]2NC(=S)N(c3ccccc3)[C@H]2C1	-6	13	222	7	-21	100
NS(=O)(=O)c1cc2c(cc1Cl)NC(Cc1ccccc1)NS2(=O)=O (centres undefined)	nt	-74	150	-6	97*	115
Nc1ccc(-c2nc3ccc(C(=O)O)cc3s2)cc1	-12	12	678	57*	-37	111
COc1ccc(-c2csc(NC(=O)c3ccccc3F)c2C(=O)O)cc1	nt	-1	274	nt	nt	96
COc1ccc(NC(=O)CSc2nc3[nH]c(=O)cc(O)c3s2)c(OC)c1	nt	8	241	nt	nt	nt
CCN(CC)C(=O)CSc1nnc2nnc3cc(C)ccc3n12	nt	32	132	-3	-12	110
O=C1/C(=C/c2ccc([N+](=O)[O-])cc2)C=C(c2ccccc2)N1c1ccccc1	-1	-13	449	3	-6	118
N#C/C(=C\c1sc(N2CCOCC2)nc1-c1ccccc1)C(=O)Nc1cccc2ccccc12	0	nt	nt	21	57*	nt
O=[N+]([O-])c1ccc2[nH]c3nc4ccccc4nc3c2c1	nt	23	222	64*	36	85
O=C(O)c1ccc(N/N=C/c2cn(Cc3ccccc3F)c3ccccc23)cc1	nt	5	180	59*	-2	105
COc1ccccc1CC1CC(=O)N(c2ccc([N+](=O)[O-])cc2)C1=O (centres undefined)	nt	nt	nt	nt	nt	106
O=C(Nc1ccc2c(c1)oc1ccc(S(=O)(=O)N3CCCC3)cc12)C1CC1	-6	-4	516	13	31	71*
Cc1ccc(S(=O)(=O)NN2C(=O)/C(=C/c3cccn3C)SC2=S)cc1	6	-78	269	54*	-20	nt
Cc1ccccc1N=Nc1ccc(O)c2ncccc12	4	8	155	-35	-63	100
Oc1ccccc1C=NN1CCCCCC1	nt	nt	nt	nt	nt	101
CCOC(=O)CSc1n[nH]c(-c2cccnc2)n1	0	-3	289	53*	-6	103
O=C(NCCN1CCN(c2ccccc2)CC1)c1ccc2c(c1)[nH]c(=S)n1c3ccccc3nc21	-2	-5	195	51*	9	nt
Clc1ccc(NCc2cccnc2)cc1	nt	-3	172	nt	nt	95
Cc1cc2ccccc2n1CCNC(=O)c1ccc(S(=O)(=O)N2CCOCC2)cc1	-3	17	844	8	-17	83*
Cc1cc(C)c2[nH]c(=O)c(CN(Cc3cccs3)C(=S)NCC3CCCO3)cc2c1 (centres undefined)	-7	7	i	-6	-46	85*
COc1ccccc1NS(=O)(=O)c1cccc(NC(=O)Nc2ccccc2)c1	-2	6	188	20	-12	85
Cc1ccc(-c2cc(C(=O)OCC(=O)N(C)C3CCS(=O)(=O)C3)c3ccccc3n2)c(C)c1 (centres undefined)	-2	-5	133	12	-7	114
COc1ccc(C(=O)Nc2ccc3c(c2)C(=O)c2ccccc2C3=O)cc1OC	0	8	299	68*	85*	72*
SMILES	Bim-Mcl-1	MCL1-BIM inh	T cell modulator	Mcl1 Noxa PPI	Mcl1-Bid inh	Pemphigus Ab inh
CCOC(=O)c1c(-c2cc(OC)c(OC)c(OC)c2)csc1N	nt	nt	nt	nt	nt	97
Cc1ccc(C(CC(=O)O)NC(=O)CN2C(=O)c3ccccc3C2=O)cc1 (centres undefined)	nt	10	233	nt	nt	100
N#Cc1ccc(-c2cn3c(n2)SCC3)cc1	nt	nt	202	nt	nt	99
COCC(=O)Nc1ccccc1C(=O)Nc1ccc(OC)cc1	-1	-6	420	7	-17	98
Cc1cnc(C2OCCO2)c2cccc([N+](=O)[O-])c12	nt	nt	nt	nt	nt	107
Cc1cc(O)ccc1N/C=C(\C#N)c1nc2ccccc2o1	-2	-5	243	28	93*	122
CC(C)(O)C1Cc2cc(/C=C/C(=O)O)c(O)cc2O1 (centres undefined)	-6	nt	nt	61*	-25	nt
COc1ccc(S(=O)(=O)N(CC(=O)NN=C2CCN(C)CC2)c2cc(Cl)ccc2OC)cc1OC	nt	4	172	nt	nt	100
CN(C)C(=O)N1CCc2ccc([N+](=O)[O-])cc21	nt	nt	nt	nt	nt	106
COc1cc(/C=C2/SC(N)=NC2=O)ccc1Oc1ccc([N+](=O)[O-])cc1[N+](=O)[O-]	-4	5	358	60*	67*	100
CCCCCCCCCCCCCCCCn1cc[n+](CC(C)=O)c1	-1	nt	nt	42	59*	110
CCN(C(=O)c1cc(S(=O)(=O)N2CCc3ccccc32)cn1C)c1ccccc1	nt	-3	610	nt	nt	106
CN(Cc1ccc(Cl)cc1Cl)C(=O)c1cc(=O)c2ccccc2o1	nt	5	202	nt	nt	101
CC(C)C(=O)Nc1nnc(S(=O)(=O)N(C)c2ccc(Cl)cc2)s1	nt	nt	188	nt	nt	?
CC(C)OC(=O)c1ccccc1C(=O)c1ccc(N)c([N+](=O)[O-])c1	4	-5	194	61*	-59	97
CCOC(=O)C1CCN(C(=O)CCn2c(=O)oc3ccccc32)CC1	nt	nt	nt	nt	nt	104
O=C(NNC(=S)NC(=O)c1ccco1)c1ccc(F)cc1	nt	1	50*	-36	-160	nt
O=C(Nc1ccc(C(F)(F)F)cc1-c1ccccc1)c1ccccc1	2	-2	468	-1	1	65*
CCOC(=O)c1c(C)[nH]c2cc(Br)c(O)cc12	-2	6	768	22	-26	nt
Cc1cc2c(cc1S(=O)(=O)NCCc1ccccc1)NC(=O)CO2	nt	1	20*	nt	nt	99
O=C(O)c1cc(S(=O)(=O)O)ccc1O	0	1	182	40	56*	nt
Cc1nn(-c2ccccc2)c(C)c1/C=N/NC(=O)c1cc(-c2ccc(Br)s2)[nH]n1	-1	5	631	nt	0	84*
O=C(NCC(=O)N1CC=C(c2ccccc2)CC1)c1ccc(F)cc1	nt	nt	312	nt	nt	90
CCN1CCc2c(OCC(=O)N3N=C(c4cccs4)CC3c3ccc(F)cc3)cccc2C1=O (centres undefined)	-5	2	181	-19	5	97
CC1(C)CC(=O)C(C=NCCN2CCN(CCc3ccccc3)CC2)=C(O)C1	51*	-15	295	14	-8	102
CC1NC(=O)c2cccnc2-n2c1nc1cc(F)c(F)cc1c2=O (centres undefined)	nt	nt	nt	nt	nt	96
